Reference: the array DNA melting data of Ke et al. (doi:10.1101/2024.01.08.574731)

Assays:
[1] = folding enthalpy; higher = less favourable; fluorescence melt of hairpins on a sequencing array, two-state fit; conditions: sodium 0.088 M
Method in brief: (§1)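 Hairpins were imaged by Cy3 fluorescence on a sequenced MiSeq flow cell with annealed Cy3 and quencher oligos, in 50 mM Na-HEPES pH 8.0, 25 mM NaCl, in 2.5 °C steps up to 60 °C. Bootstrapped two-state fits of normalised signals gave melting temperature and folding enthalpy. Four replicates were combined by inverse variance, and fitted temperatures were raised by 9.35 °C to match UV melts.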

[2] = melting temperature; fluorescence melt of hairpins on a sequencing array, two-state fit, raised by 9.35 °C to match UV melts; conditions: sodium 0.088 M
Method in brief: as §1

Row | Sequence | folding enthalpy [1] [kcal/mol] | Tm [2] [°C]
1 | GTCCGTGGAAACACGAAC ((.((((....)))).)) | -21 | 39.7
2 | CATCAGAAATGATG (((((....))))) | -18.6 | 41.7
3 | GGACACCGAAAGGTCTCC (((.(((....))).))) | -23.8 | 40
4 | GTTGTTGAAAAACAAC ((((((....)))))) | -38.2 | 51.9
5 | GCACTGCGAAAGCATTGC (((.(((....))).))) | -42.6 | 52.5
6 | GATGGCGAAAGCCGTATC ((((((....)))..))) | -6.56 | 43.8
7 | GAGTAAGAAATTACTC ((((((....)))))) | -24.5 | 40.1
8 | GGTTGCGAAAGCAGACC ((((((....))).))) | -27.2 | 51
9 | GCACCCGAAAGGGTCTGC ((((((....)))..))) | -13.3 | 49.1
10 | GACCAGACGAAAGTCGTC (((..(((....)))))) | -12.5 | 31.7
11 | GAGCGCGAAAGCGTCTC ((((((....))).))) | -21.2 | 61.5
12 | GCTACGCGAAAGCTTCGC ((.(.((....)).).)) | -10.3 | 37.6
13 | GATCGAGGAAACTCGGTC ((.((((....)))).)) | -30.4 | 50.5
14 | GGCCCCCGAAAGGGCGCC (((.(((....))).))) | -24.8 | 58.3
15 | GCGGGTGGAAACACCCAC (.(((((....))))).) | -11.5 | 48.7
16 | GATCAGCGATCTGATC ((((((....)))))) | -19.5 | 50
17 | GGGTAGGGAAACCTACCC (((((((....))))))) | -50.9 | 64
18 | GCCGACGGAAACATCGGC (((((.(....).))))) | -38.6 | 53
19 | GCCACGCGAAAGCATCGC ((.(.((....)).).)) | -7.48 | 24
20 | GAGGATGGAAACGTCCTC (((((.(....).))))) | -34.9 | 49.6
21 | GCACTCCGAAAGGATGC (((.(((....)))))) | -29.4 | 51.7
22 | GTGACCACGAAAGTGCAC (((..(((....)))))) | -12 | 32
23 | GATCATTCCATGATC ((((((...)))))) | -39.4 | 51

Row | Sequence | folding enthalpy [1] [kcal/mol] | Tm [2] [°C]
24 | GCAGACCGAAAGGTTGC (((.(((....)))))) | -28.9 | 53.5
25 | GCCAGGCGAAAGCTCGGC (((..((....))..))) | -38.4 | 59.8
26 | GGTCTCGAAAGAGGGACC ((((((....)))..))) | -22.4 | 44
27 | GTTGTCGGAAACGATGAC ((..(((....)))..)) | -16 | 40.4
28 | GGTTGAGGAAACTCGACC (((.(((....))).))) | -44.2 | 51.5
29 | GCACAGGCGAAAGCCTGC (((..(((....)))))) | -6.09 | 42.6
30 | GGTGGTGGAAACACCGTC (..((((....))))..) | -22.8 | 55.5
31 | GATGTGGCGAAAGCCATC (((..(((....)))))) | -8.76 | 38.5
32 | GATCGAGGAATCGATC ((((((....)))))) | -33.2 | 55.9
33 | GTGGGGGGAAACCTCCGC (.((.((....)).)).) | -25.4 | 45.4
34 | GCTTTGCGAAAGCAAGGC ((.((((....)))).)) | -21.3 | 62.1
35 | GATCGGCAAGCCGATC ((((((....)))))) | -30.5 | 67
36 | GAGTAACGAAAGTTCCTC (((.(((....))).))) | -19.8 | 38
37 | GATCATCTGCATGATC ((((((....)))))) | -36 | 46.2
38 | GATCACACTTGTGATC ((((((....)))))) | -39.4 | 56.4
39 | GTGCAACGAAAGTTCAC (((.(((....)))))) | -13.2 | 45.7
40 | GGACTCGGAAACGGGTTC (.((.((....)).)).) | -25.7 | 40.2
41 | GATCCCGCCTGGGATC ((((((....)))))) | -39.1 | 64.9
42 | GTAACTGGAAACAGTCAC ((.((((....)))).)) | -17 | 34.8
43 | GATCACAGTGTGATC ((((((...)))))) | -39.9 | 56.6
44 | GACCAGCCGAAAGGCGTC (((..(((....)))))) | -7.85 | 34.5
45 | GGCGATCCGAAAGGAGCC (((..(((....)))))) | -35.4 | 53.9
46 | CGGGGGAAACCCCG (((((....))))) | -21.8 | 68.5
